A selection: hits, their analogues and other compounds. The true share with any hit is near 3%.
TRPC4 PAM = allosterically enhances the mouse TRPC4 cation channel; Q9QUQ5; HEK293 TRPC4beta/mu-opioid, DAMGO EC20, Fluo-4 Ca2+ flux; active compounds read high; B-score at 10 µM; 310,000 tested, 0.42% active; AID 2227;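 active means B-score of calcium response area above 5 SD of library B-scores, with initial fluorescence ratio within 5 SD of library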
Target sequence (Q9QUQ5 whole entry, looked up): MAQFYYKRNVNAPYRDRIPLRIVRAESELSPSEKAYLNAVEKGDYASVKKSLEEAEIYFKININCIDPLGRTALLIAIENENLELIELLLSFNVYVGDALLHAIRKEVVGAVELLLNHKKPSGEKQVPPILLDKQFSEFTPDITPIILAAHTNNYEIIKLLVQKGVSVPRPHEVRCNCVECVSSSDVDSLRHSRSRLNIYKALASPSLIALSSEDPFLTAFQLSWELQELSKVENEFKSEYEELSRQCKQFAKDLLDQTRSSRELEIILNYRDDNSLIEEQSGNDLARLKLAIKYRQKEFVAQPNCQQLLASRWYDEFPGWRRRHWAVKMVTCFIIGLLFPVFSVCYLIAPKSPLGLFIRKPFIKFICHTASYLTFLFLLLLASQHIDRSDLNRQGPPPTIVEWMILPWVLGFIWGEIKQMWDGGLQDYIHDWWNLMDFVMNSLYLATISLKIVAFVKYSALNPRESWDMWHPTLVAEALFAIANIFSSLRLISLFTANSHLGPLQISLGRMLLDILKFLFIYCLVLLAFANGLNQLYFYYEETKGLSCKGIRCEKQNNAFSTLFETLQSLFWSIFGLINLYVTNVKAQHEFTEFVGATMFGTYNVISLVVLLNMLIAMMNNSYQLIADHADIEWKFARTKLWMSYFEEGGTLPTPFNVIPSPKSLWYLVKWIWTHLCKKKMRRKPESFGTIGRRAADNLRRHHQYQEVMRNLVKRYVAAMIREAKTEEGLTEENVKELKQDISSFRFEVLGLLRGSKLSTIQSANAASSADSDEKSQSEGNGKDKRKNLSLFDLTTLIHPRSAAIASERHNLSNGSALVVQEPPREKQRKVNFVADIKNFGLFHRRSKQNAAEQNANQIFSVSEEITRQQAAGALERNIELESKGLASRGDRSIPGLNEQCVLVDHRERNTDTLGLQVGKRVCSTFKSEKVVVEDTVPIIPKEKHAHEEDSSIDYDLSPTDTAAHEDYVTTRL
TRPC6 activator = activators of mouse TRPC6 channel; HEK293-TRPC6 membrane potential dye fluorescence; active compounds read high; B-score at 10 µM; 310,000 tested, 0.13% active; AID 2550;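 active means B-score of the integrated fluorescence ratio above library mean plus 3 SD, and starting fluorescence ratio within library mean plus 5 SD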;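 further: higher score means more depolarization so channel activation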
TRPC4 agonist = activators of mouse TRPC4 channel; AID 2237; 310,000 tested, 0.49% active; HEK293 TRPC4beta/mu-opioid, Fluo4 calcium fluorescence; active compounds read high; B-score at 10 µM; Q9QUQ5;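 active means B-score above 5 SD of library B-scores, and initial fluorescence ratio not above library mean plus 5 SD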;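 further: positive B-score marks a calcium rise read as TRPC4 activation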
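Assay system: HEK293 cells stably co-expressing mouse TRPC4beta and mu-opioid receptor / Timing: Fluo4 dye loading 45 min at room temperature, 110 s recording / Signal: Fluo4 calcium-sensitive dye fluorescence, kinetic, 1 Hz baseline / Read-out: integrated baseline-normalised fluorescence ratio, converted to per-well B score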
Kir21 inh = Kir2.1 (mouse) channel inhibition | 310,000 tested, 0.85% active | AID 1672 | B-score at 10 µM | HEK293-Kir2.1, FluxOR thallium flux fluorescence; active compounds read low;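 active means fluorescence ratio B-score at or below minus 3 SD of library scores, with starting-brightness B-score within 2 SD, cut at about -4.2 in these data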;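 further: channel flux triggered by added potassium and thallium sulfate stimulus; B-score of peak minus minimum fluorescence over baseline after thallium stimulus; more negative B-score means stronger Kir2.1 block with less thallium influx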
TRPC6 inh = mouse TRPC6 channel inhibition; Q61143; HEK293-TRPC6, membrane potential dye, ACh-evoked depolarization; active compounds read low; B-score at 10 µM; 310,000 tested, 1.1% active; AID 2553;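 active means B-score under library mean minus 3 SD, initial fluorescence not abnormally high, positive integrated signal ratio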;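 further: B-score derived from integrated fluorescence ratio over the kinetic read; more negative B-score means stronger inhibition of depolarization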
TRPC4 block = blocks the mouse TRPC4 cation channel. 300,000 tested, 0.39% active. Q9QUQ5. HEK293 TRPC4beta/mu-opioid, DAMGO-evoked Fluo4 calcium flux; active compounds read low. B-score at 10 µM;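 active means B-score over 3 SD under the library average, no early fluorescence shift, positive overall ratio signal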
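Material: HEK293 cells with stable TRPC4beta plus mu-opioid receptor expression; probe or stimulus: DAMGO in two steps, submaximal then maximal; technique: Fluo4 calcium fluorescence by kinetic imaging, 5 s 1 Hz baseline; measure: integrated fluorescence ratio relative to baseline, converted to per-well B score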
TRPC4 spec 2 = second selectivity test of TRPC6 inhibitors: effect on mouse TRPC4; shares compounds with TRPC6 inh; HEK293 TRPC4/MOR, membrane potential dye fluorescence; channel activated by saturating DAMGO dose; inhibition, % at 10 µM; 920 tested, 42% active;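 active means compounds whose fluorescence signal differed from control wells by over 3 SD, either direction, in both duplicate plates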
TRPC4 spec = mouse TRPC4 off-target activity of TRPC6 inhibitors; shares compounds with TRPC6 inh; HEK293 TRPC4/mu-opioid, membrane potential fluorescence; activity change, negative = inhibition, % at 10 µM; 920 tested, 61% active; AID 2777;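 active means rise or fall in signal beyond 3 SD of buffer-only wells in both replicate plates, either sign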;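 further: integrated kinetic ratio of fluorescence range over baseline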
HEK293 MPD ctr 2-1 = second counter-screen for TRPC6 inhibitors: parental HEK293 cells. shares compounds with TRPC6 inh. parental HEK293 membrane potential dye fluorescence; maximal acetylcholine challenge after compound addition. signal change vs control, % at 10 µM. 920 tested, 31% active;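 active means membrane potential signal moving either way by over 3 SD of the maximum-effect control, in both duplicate plates, meaning non-specific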
HEK293 MPD ctr-1 = parental HEK293 nonspecific activity of TRPC6 inhibitors | 920 tested, 60% active | parental HEK293 membrane potential dye fluorescence | shares compounds with TRPC6 inh | membrane potential signal change, % at 10 µM;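 active means membrane potential signal shifting up or down by more than 3 SD of buffer-only wells, on both duplicate plates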
HEK293 MPD ctr-2 = checks TRPC6 modulator effects in parental HEK293 cells | shares compounds with TRPC6 inh | membrane potential dye fluorescence | membrane potential signal change, % at 10 µM | 2,400 tested, 51% active | AID 488924;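 active means membrane potential signal moves up or down beyond 5 SD from buffer-only wells, on both duplicate plates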
HEK293 MPD ctr 2-2 = parental HEK293 nonspecific activity of TRPC6 modulators, second screen | shares compounds with TRPC6 inh | membrane potential dye fluorescence; after compound, maximal acetylcholine stimulation | inhibition, % at 10 µM | 2,400 tested, 14% active | AID 488926;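 active means membrane potential signal drops by more than 5 SD from the mean control signal, in both duplicate plates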
TRPC4 ctr mod = selectivity of TRPC6 modulators against mouse TRPC4; shares compounds with TRPC6 inh; HEK293 TRPC4/mu-opioid, membrane potential fluorescence; percent change from control (negative = decrease, positive = increase), % at 10 µM; 2,400 tested, 69% active;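 active means membrane potential signal moved up or down beyond 5 SD of buffer control wells, in both duplicate plates, actives on both sides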
TRPC4 ctr inh 2 = second check of whether TRPC6 modulators also affect mouse TRPC4 | shares compounds with TRPC6 inh | HEK293 TRPC4/mu-opioid, membrane potential dye fluorescence; stimulated with maximal-effect DAMGO | inhibition, % at 10 µM | 2,400 tested, 55% active | AID 488928;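 active means drop in membrane potential signal beyond 5 SD of the control wells in both duplicate plates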;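 further: TRPC4 counter screen for TRPC6 hits run under conditions tuned for TRPC6 not TRPC4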
TRPC6 block conf = mouse TRPC6 inhibitor confirmation; shares compounds with TRPC6 inh; HEK293-TRPC6, membrane potential dye, ACh-evoked depolarization; inhibition, % at 10 µM; 3,300 tested, 43% active;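 active means fluorescence ratio falls more than 5 SD below the full-stimulation control mean, in both duplicate runs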;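 further: integrated fluorescence ratio of peak minus minimum over baseline after agonist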
TRPC6 act conf = mouse TRPC6 activator confirmation; AID 488961; 2,800 tested, 11% active; HEK293-TRPC6 membrane potential dye fluorescence, FDSS; shares compounds with TRPC6 inh; activation, % at 10 µM;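 active means ratio signal rise beyond 5 SD above unstimulated control wells' mean, seen in both duplicate runs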
Large screens that a line does not name were inactive (follow-up assays come after a bar, where shown).

COc1ccc(S(=O)Cc2ccc(C(=O)NC3CC3)o2)cc1 (stereo not drawn)	none
CCNc1nc(SCC(N)=O)nc2sc3c(c12)CCN(C)C3	TRPC6 inh -6.6 | HEK293 MPD ctr-2 -196% | HEK293 MPD ctr 2-2 inactive | TRPC4 ctr mod -38% | TRPC4 ctr inh 2 43% | TRPC6 block conf 52% | TRPC6 act conf inactive
O=C(Cc1ccc(-n2c(=O)c3sccc3n(CC(=O)Nc3ccccc3F)c2=O)cc1)NCc1ccco1	none
CCn1ccc(C(=O)N2CCN(c3ncccn3)CC2)n1	none
CSc1nc(SCC(=O)NCc2ccco2)c2c3c(sc2n1)CN(C)CC3	none
COc1ccc(NC(=O)Nc2nc(C)cc(C)n2)c(OC)c1	TRPC6 inh -5.4 | HEK293 MPD ctr-2 -75% | HEK293 MPD ctr 2-2 inactive | TRPC4 ctr mod -15% | TRPC4 ctr inh 2 inactive | TRPC6 block conf inactive | TRPC6 act conf inactive
Cc1ccc(NC(=O)Cn2ccc(=O)[nH]c2=O)cc1	none
Cn1cc(CN2CCN(c3ccccc3)CC2)c2ccccc21	TRPC6 inh -5.5 | HEK293 MPD ctr-2 inactive | HEK293 MPD ctr 2-2 inactive | TRPC4 ctr mod 12% | TRPC4 ctr inh 2 43% | TRPC6 block conf inactive | TRPC6 act conf inactive
Cc1c(NC(=O)C2(c3ccc(Cl)cc3)CCCC2)c(=O)n(-c2ccccc2)n1C	TRPC6 inh -6.6 | TRPC4 spec 2 inactive | TRPC4 spec inactive | HEK293 MPD ctr 2-1 inactive | HEK293 MPD ctr-1 inactive | TRPC6 block conf inactive | TRPC6 act conf inactive
O=C(Nc1ccc(F)c(Cl)c1)N1CCCCCC1	none
CCN1CCN(c2cc(C)c3cc(NC(=O)c4cccs4)ccc3n2)CC1	TRPC6 inh -5.3 | HEK293 MPD ctr-2 inactive | HEK293 MPD ctr 2-2 inactive | TRPC4 ctr mod inactive | TRPC4 ctr inh 2 inactive | TRPC6 block conf inactive | TRPC6 act conf inactive
OCCC1CN(Cc2cc(F)ccc2F)CCN1CCCc1ccccc1 (stereo not drawn)	none
CCOC(=O)Nc1ccc2c(c1)OCO2	TRPC6 inh -5.62 | HEK293 MPD ctr-2 inactive | HEK293 MPD ctr 2-2 inactive | TRPC4 ctr mod inactive | TRPC4 ctr inh 2 inactive | TRPC6 block conf inactive | TRPC6 act conf inactive
CCCn1c(C)cc(=O)c2cc(NC(=O)c3ccccn3)ccc21	TRPC6 inh -11 | HEK293 MPD ctr-2 -345% | HEK293 MPD ctr 2-2 126% | TRPC4 ctr mod -58% | TRPC4 ctr inh 2 74% | TRPC6 block conf 86% | TRPC6 act conf inactive
COc1cc(CN2CCC(n3nccc3NC(=O)c3ccc4c(c3)OCO4)CC2)ccc1O	none
Cc1ccc2cc(CN(CC(C)C)S(=O)(=O)c3cccc4nonc34)c(=O)[nH]c2c1	none
O=C(/C=C/c1ccccc1)C1=C(O)C(=O)N(CCO)C1c1ccccc1[N+](=O)[O-] (stereo not drawn)	TRPC6 activator 13 | HEK293 MPD ctr-2 120% | HEK293 MPD ctr 2-2 inactive | TRPC4 ctr mod 16% | TRPC4 ctr inh 2 inactive | TRPC6 block conf inactive | TRPC6 act conf 62%
CCOC(=O)c1c(CSc2ccccc2)n(C)c2cc(Br)c(O)c(CN(C)C)c12	TRPC6 inh -5.88 | HEK293 MPD ctr-2 inactive | HEK293 MPD ctr 2-2 inactive | TRPC4 ctr mod inactive | TRPC4 ctr inh 2 56.5% | TRPC6 block conf 44.0% | TRPC6 act conf inactive
CCC(C(=O)NC1CCCCC1)n1c(SCc2ccccc2F)nc2ccncc21 (stereo not drawn)	TRPC6 inh -5.23 | HEK293 MPD ctr-2 inactive | HEK293 MPD ctr 2-2 inactive | TRPC4 ctr mod inactive | TRPC4 ctr inh 2 inactive | TRPC6 block conf inactive | TRPC6 act conf inactive
CC1(C)C[C@@H]2C[C@@](C)(CN2C(=O)c2ccccc2)C1	none
Cc1oc(-c2ccc(Cl)cc2)nc1CN1CCC(C(=O)NCc2ccco2)CC1	TRPC6 activator 12, TRPC4 block -6 | HEK293 MPD ctr-2 inactive | HEK293 MPD ctr 2-2 inactive | TRPC4 ctr mod 8.0% | TRPC4 ctr inh 2 72% | TRPC6 act conf 122%
CC(=O)/C(C(=N)N1CCN(C(c2ccccc2)c2ccccc2)CC1)=C(\C)O	TRPC6 inh -7 | TRPC4 spec 2 inactive | TRPC4 spec inactive | HEK293 MPD ctr 2-1 inactive | HEK293 MPD ctr-1 inactive | TRPC6 block conf inactive | TRPC6 act conf inactive
Cc1cc(C)cc(N=Cc2[nH]c3ccc(Br)c(Cl)c3c2O)c1	TRPC4 PAM 11, TRPC6 activator 36 | HEK293 MPD ctr-2 inactive | HEK293 MPD ctr 2-2 inactive | TRPC4 ctr mod inactive | TRPC4 ctr inh 2 inactive | TRPC6 block conf inactive | TRPC6 act conf inactive
COc1ccc(-c2cc3nc(C)cc(NCCO)n3n2)cc1	TRPC6 inh -8.97 | HEK293 MPD ctr-2 -300.0% | HEK293 MPD ctr 2-2 inactive | TRPC4 ctr mod -48.5% | TRPC4 ctr inh 2 49.0% | TRPC6 block conf 71.5% | TRPC6 act conf inactive
CSc1ccc(C(=O)C2CCCN(C(=O)c3nonc3C)C2)cc1 (stereo not drawn)	none
O=C(CC(c1ccccc1)c1cc(Cl)ccc1O)N1CCCC1 (stereo not drawn)	none
Cc1ccc(NCc2nnc(SCCN3CCCCC3)n2CC2CCCO2)c(C)c1 (stereo not drawn)	TRPC6 inh -5.7 | HEK293 MPD ctr-2 inactive | HEK293 MPD ctr 2-2 inactive | TRPC4 ctr mod 16% | TRPC4 ctr inh 2 35% | TRPC6 block conf 41% | TRPC6 act conf inactive
